Bioassay records (PubChem)
H69AR growth 86K: blocks growth of human H69AR lung tumor cells. viability, % at 10 µM. H69AR lung tumor viability, ATP luminescence, 72 h; stronger effect = lower value. 85,000 tested, 6% active. AID 598;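 active = viability at or below 40%; inactive = viability above 40%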;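 also: multidrug resistant small cell line overexpressing MRP-1 efflux transporter; 100% = mean luminescence of untreated control wells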
bCat KO growth: beta-catenin-lacking colon tumor cell growth suppression; HCT116 beta-catenin knockout viability, CellTiter-Glo, 60 h; stronger effect = lower value; 140,000 tested, 1.5% active; viability, % at 10 µM; AID 818;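 active = viability at or under a set limit, the compound median less 4 SD, cut at about 6% in these data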;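 also: 0% = Hyamine 1622 control at 20 µM and 100% = untreated cell control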
HUVEC prolif 384: inhibitors of human endothelial cell proliferation; 86,000 tested, 1.1% active; viability, % at 10 µM (by protocol); HUVEC proliferation, CellTiter-Glo luminescence, 72 h; stronger effect = lower value;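 active = viability at or below 30%; inactive = viability above 30%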;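 also: 100% = median luminescence of DMSO-only cell control wells on each plate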
HCT116 PTEN-null: PTEN-deleted cell growth suppression; 140,000 tested, 1.2% active; viability, % at 10 µM; HCT116 PTEN-null viability, CellTiter-Glo, 60 h; stronger effect = lower value;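 active = viability at or below a set limit, 4 SD under the median of all tested compounds, cut at about 3.7% in these data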;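 also: PTEN knockout HCT116 line with beta catenin targeted HCT116 as companion control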
Lung fibro prol: blocks proliferation of human lung fibroblasts; viability, % at 10 µM; 85,000 tested, 1.1% active; LL 47 human lung fibroblast viability, ATP luminescence; stronger effect = lower value; AID 719;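 active = viability at or below 50% in the single dose screen; inactive = viability above 50%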;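 also: compound exposure lasted 72 h before the ATP readout; 100% = median luminescence of untreated cell-only wells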
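Test system: LL 47 human lung fibroblasts / Incubation: 72 h compound exposure at 37 °C after overnight plating / Technique: luminescent ATP detection, CellTiter-Glo / Compound dosing: 0.1% DMSO in all compound wells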
Starred values were filed as active, the others as inactive. Only a selection was taken, and hits are over-represented in it overall.

Results for COc1ccc(C(C[N+](=O)[O-])C2(c3ccc(OC)c(OC)c3)C(=O)c3ccccc3C2=O)cc1 (configuration not stated) ?
bCat KO growth: 2.5*; HCT116 PTEN-null: 2.1*

Results for Cc1nn(C(=O)c2cccs2)c(C)c1CN1C(=O)c2ccccc2C1=O ?
H69AR growth 86K: 21.2*; bCat KO growth: 75.6; HUVEC prolif 384: 80.1; HCT116 PTEN-null: 88.4; Lung fibro prol: 80.7

Results for CN1CCN(Cc2nc3ccccc3c(=O)n2Cc2nc(-c3ccc([N+](=O)[O-])cc3)cs2)CC1 ?
bCat KO growth: 0.8*; HCT116 PTEN-null: 0.5*

What do the screens show for `COc1ccc(C(C(=O)NC2CCCCC2)N(C(=O)c2sc(C)nc2C)c2ccc(C(C)=O)cc2)cc1` (configuration not stated)?
bCat KO growth: 82.2; HCT116 PTEN-null: 91.3

How did O=C(NC(=S)NCCN1CCOCC1)c1ccc(Cl)cc1 do in these assays?
bCat KO growth: 94.7; HCT116 PTEN-null: 92.4

What do the screens show for `CCCc1ccccc1OCCNC(C)=O`?
H69AR growth 86K: 86.4; bCat KO growth: 104.1; HUVEC prolif 384: 95.2; HCT116 PTEN-null: 95.6; Lung fibro prol: 98.8

Results for CCNC(=O)CCSc1nnc(-c2ccco2)o1 ?
bCat KO growth: 97.8; HCT116 PTEN-null: 100.8

How did CN1CCN(CCCN2c3ccccc3Sc3ccc(C(F)(F)F)cc32)CC1 do in these assays?
H69AR growth 86K: 0.6*; bCat KO growth: 1.7*; HUVEC prolif 384: 2.4*; HCT116 PTEN-null: 1.5*; Lung fibro prol: 61.6

Results for Cc1ccc(Oc2ccc(-c3nnc(-c4ccccc4)o3)cc2[N+](=O)[O-])cc1C ?
bCat KO growth: 89.2; HCT116 PTEN-null: 88.2

What do the screens show for `CCOC(=O)c1c(NC(=O)CSc2nnnn2-c2ccc3c(c2)OCCO3)sc(C)c1C`?
H69AR growth 86K: 36.1*; bCat KO growth: 76.8; HUVEC prolif 384: 92.7; HCT116 PTEN-null: 81.8; Lung fibro prol: 86.8

How did O=C1CC(c2ccccc2)CC2=C1CN(C1CCCCC1)CN2 (configuration not stated) do in these assays?
H69AR growth 86K: 22.6*; bCat KO growth: 29.4; HUVEC prolif 384: 71.5; HCT116 PTEN-null: 32.1; Lung fibro prol: 70.3

What do the screens show for `O=C(c1ccco1)N1CCN(CCCCOc2ccc(F)cc2)CC1`?
bCat KO growth: 96.3; HCT116 PTEN-null: 98.5

Results for CCOC(=O)c1c(CNCCN(CC)CC)n(C)c2cc(Br)c(OC)cc12 ?
H69AR growth 86K: 33.5*; bCat KO growth: 56.3; HUVEC prolif 384: 45.1; HCT116 PTEN-null: 59.3; Lung fibro prol: 83.8

Results for Cc1ccc(-c2nc3cccnc3s2)cc1NS(=O)(=O)c1ccc2c(c1)OCCO2 ?
H69AR growth 86K: 21.2*; bCat KO growth: 73.2; HUVEC prolif 384: 70.1; HCT116 PTEN-null: 78.5; Lung fibro prol: 90.6

What do the screens show for `COc1ccc(CNC(=O)c2cnn3c(C(F)F)cc(C)nc23)cc1OC`?
H69AR growth 86K: 83.1; bCat KO growth: 77.9; HUVEC prolif 384: 111.3; HCT116 PTEN-null: 79.8; Lung fibro prol: 94.3

How did S=C(Nc1ccc(Cl)c(Cl)c1)NC1CCN(Cc2ccccc2)CC1 do in these assays?
bCat KO growth: 3.8*; HCT116 PTEN-null: 7.9

Results for CC(C)CC(NC(=O)C(NC(=O)C(Cc1ccc(OCc2ccccc2)cc1)NC(=O)OC(C)(C)C)C(C)C)C(N)=O (configuration not stated) ?
bCat KO growth: 5.5*; HCT116 PTEN-null: 12.2

How did C/C(=C\C(=O)Nc1nccs1)c1ccccc1 do in these assays?
H69AR growth 86K: 89.5; bCat KO growth: 83.4; HUVEC prolif 384: 88.1; HCT116 PTEN-null: 82.7; Lung fibro prol: 87.7

How did CC(C)Nc1nc(NC(C)C)nc(N(C#N)CCOc2ccc(Cl)cc2Cl)n1 do in these assays?
H69AR growth 86K: 27.9*; bCat KO growth: 65.0; HUVEC prolif 384: 86.8; HCT116 PTEN-null: 59.8; Lung fibro prol: 83.6

Results for Cc1ccc(Cl)cc1N1CCN(C(=O)Cc2c(C(=O)O)[nH]c3ccccc23)CC1 ?
H69AR growth 86K: 75.8; bCat KO growth: 94.4; HUVEC prolif 384: 75.4; HCT116 PTEN-null: 95.2; Lung fibro prol: 102.3

Results for CC(=O)c1cccc(S(=O)(=O)NCC2CCCCC2)c1 ?
bCat KO growth: 84.0; HCT116 PTEN-null: 98.7

How did COc1ccc(CCNC(=O)COC(=O)c2ccco2)cc1OC do in these assays?
H69AR growth 86K: 103.2; bCat KO growth: 99.3; HUVEC prolif 384: 110.0; HCT116 PTEN-null: 99.6; Lung fibro prol: 101.4

What do the screens show for `CC1CC(C)CN(C(=O)Cn2c(-c3nonc3N)nc3ccccc32)C1` (configuration not stated)?
H69AR growth 86K: 59.6; bCat KO growth: 86.4; HUVEC prolif 384: 96.3; HCT116 PTEN-null: 85.1; Lung fibro prol: 108.2

How did CN1/C(=C\C(=O)c2cccs2)Sc2ccccc21 do in these assays?
H69AR growth 86K: 39.8*; bCat KO growth: 65.6; HUVEC prolif 384: 71.2; HCT116 PTEN-null: 63.9; Lung fibro prol: 81.3

Results for O=c1[nH]c(Nc2nc3ccccc3o2)nc2c1CCCC2 ?
H69AR growth 86K: 16.5*; bCat KO growth: 3.3*; HUVEC prolif 384: 55.2; HCT116 PTEN-null: 2.8*; Lung fibro prol: 5.6*

What do the screens show for `Cc1cc(C)c(NC(=O)CSc2nnc(SCC(=O)Nc3c(C)cc(C)cc3C)n2N)c(C)c1`?
H69AR growth 86K: 88.8; bCat KO growth: 97.1; HUVEC prolif 384: 94.4; HCT116 PTEN-null: 96.9; Lung fibro prol: 96.5

How did Cc1noc(C)c1CSc1cc(C)c2ccccc2n1 do in these assays?
H69AR growth 86K: 22.5*; bCat KO growth: 92.4; HUVEC prolif 384: 96.8; HCT116 PTEN-null: 79.9; Lung fibro prol: 89.8

How did O=C(/C=C/c1ccccc1)/C=C/c1ccccc1 do in these assays?
bCat KO growth: 0.8*; HCT116 PTEN-null: 0.7*

Results for COC(=O)c1c(NC(=O)COC(=O)CNC(=O)C2CCCCC2)sc(C)c1C ?
bCat KO growth: 85.6; HCT116 PTEN-null: 87.4

What do the screens show for `CN(C)CCCN(C(=O)c1cc2ccccc2oc1=O)c1nc2c(F)cccc2s1`?
bCat KO growth: 94.8; HCT116 PTEN-null: 113.5

What do the screens show for `COc1ccc(OC)c(C(=O)C2COC(=O)C2)c1` (configuration not stated)?
H69AR growth 86K: 25.6*; bCat KO growth: 33.5; HUVEC prolif 384: 48.8; HCT116 PTEN-null: 38.3; Lung fibro prol: 88.9

Results for CCOC(=O)C1=C(Cc2ccc(OC)cc2)C(=O)c2ccccc2C1=O ?
H69AR growth 86K: 1.8*; bCat KO growth: 73.8; HUVEC prolif 384: 69.8; HCT116 PTEN-null: 79.8; Lung fibro prol: 94.2

How did N#C/C(C(N)=O)=c1/ccc2c(c1)N1C3=C(CCCC3)CC3CCCCC31N=2 (configuration not stated) do in these assays?
H69AR growth 86K: 1.9*; bCat KO growth: 10.3; HUVEC prolif 384: 43.6; HCT116 PTEN-null: 8.7; Lung fibro prol: 87.7

What do the screens show for `COC(=O)C(C)Sc1nc2c([nH]c3ccccc32)c(=O)n1C` (configuration not stated)?
H69AR growth 86K: 38.8*; bCat KO growth: 46.4; HUVEC prolif 384: 82.0; HCT116 PTEN-null: 39.0; Lung fibro prol: 99.3

How did O=C(N/N=C/c1cccc([N+](=O)[O-])c1)C1CC(=O)N(c2ccc(F)cc2)C1 (configuration not stated) do in these assays?
bCat KO growth: 96.2; HCT116 PTEN-null: 98.6

Results for CCOC(=O)CN1C(=O)C(O)(CC(=O)c2cccc(OC)c2)c2ccccc21 (configuration not stated) ?
H69AR growth 86K: 27.6*; bCat KO growth: 49.3; HUVEC prolif 384: 101.2; HCT116 PTEN-null: 56.1; Lung fibro prol: 95.0

Results for CCN(CC)C(=O)c1cccc2c1C(=O)c1ccccc1-2 ?
H69AR growth 86K: 91.8; bCat KO growth: 94.3; HUVEC prolif 384: 103.8; HCT116 PTEN-null: 96.5; Lung fibro prol: 95.5
